Assay results as given in article PMC5783483 (Molecular Medicine Reports, 2017).
Marks after values point to notes of the source that are not given here.

Tests used:
Type in all cases: in vivo, BALB/c/nu nude mice
Details in all cases: Taxol 5 mg/kg injection twice per week
MX-1 xenograft = assay: Breast cancer MX-1 xenograft model
Method in brief: (§1)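 Six-week-old female BALB/c/nu nude mice (15–16 g) bearing MX-1 or MX-1/T xenografts, housed at 25°C on a 12-h light/dark cycle. Mice were randomized into four groups of five once mean tumor volume reached 100–250 mm3. Read-outs were relative tumor volume T/C and excised tumor weight, as mean ± SD.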

MCF-7 xenograft = assay: Breast cancer MCF-7 xenograft model
Method in brief: (§2)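 Six-week-old female BALB/c/nu nude mice (16–22 g) bearing MCF-7 or MCF-7/T xenografts, housed at 25°C on a 12-h light/dark cycle. Mice were randomized into four groups of five at a mean tumor volume of 100–250 mm3. Read-outs were RTV T/C and excised tumor weight, as mean ± SD.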

MCF-7/T xenograft = assay: Breast cancer MCF-7/T xenograft model
Method in brief: as §2

MX-1/T xenograft = assay: Breast cancer MX-1/T xenograft model
Method in brief: as §1

CC(=O)O[C@H]1C(=O)[C@@]2(C)[C@H]([C@H](OC(=O)c3ccccc3)[C@]3(O)C[C@H](OC(=O)[C@H](O)[C@@H](NC(=O)c4ccccc4)c4ccccc4)C(C)=C1C3(C)C)[C@]1(OC(C)=O)CO[C@@H]1C[C@@H]2O [Taxol]
Body weight Final (MX-1 xenograft; 13 days): 20.8 ± 2.2 g | Relative tumor volume Treated/control ratio (MX-1 xenograft; 13 days): 55.56% | Relative tumor volume x±SD (MX-1 xenograft; 13 days): 12.27±2.33^b | Tumor volume Final (MX-1 xenograft; 13 days): 1,714.4±308.2^a mm3 | Tumor weight Inhibition (MX-1 xenograft; 13 days): 41.56% | Tumor weight x±SD (MX-1 xenograft; 13 days): 0.94±0.20^a g | Body weight Initial (MX-1 xenograft; before treatment): 16.0 ± 0.7 g | Tumor volume Initial (MX-1 xenograft; before treatment): 140.2±13.3 mm3 | Body weight Final (MCF-7 xenograft; 33 days): 22.8 ± 2.3 g | Relative tumor volume Treated/control ratio (MCF-7 xenograft; 33 days): 6.75% | Relative tumor volume x±SD (MCF-7 xenograft; 33 days): 0.34±0.22^a | Tumor volume Final (MCF-7 xenograft; 33 days): 68.3±32.5^a mm3 | Tumor weight Inhibition (MCF-7 xenograft; 33 days): 96.36% | Tumor weight x±SD (MCF-7 xenograft; 33 days): 0.04±0.02^a g | Body weight Initial (MCF-7 xenograft; before treatment): 21.0 ± 1.6 g | Tumor volume Initial (MCF-7 xenograft; before treatment): 227.4±74.6 mm3 | Body weight Final (MCF-7/T xenograft; 33 days): 17.5 ± 2.1 g | Relative tumor volume x±SD (MCF-7/T xenograft; 33 days): 12.59±3.17 | Tumor volume Final (MCF-7/T xenograft; 33 days): 1,871.0±981.5 mm3 | Tumor weight x±SD (MCF-7/T xenograft; 33 days): 1.36 ± 0.48 g | Body weight Initial (MCF-7/T xenograft; before treatment): 16.8 ± 1.9 g | Tumor volume Initial (MCF-7/T xenograft; before treatment): 132.5±45.3 mm3 | Body weight Final (MX-1/T xenograft; 13 days): 20.4 ± 0.9 g | Relative tumor volume Treated/control ratio (MX-1/T xenograft; 13 days): 95.13% | Relative tumor volume x±SD (MX-1/T xenograft; 13 days): 22.71±11.09 | Tumor volume Final (MX-1/T xenograft; 13 days): 2,183.1±1,091.0 mm3 | Tumor weight x±SD (MX-1/T xenograft; 13 days): 1.58 ± 0.79 g | Body weight Initial (MX-1/T xenograft; before treatment): 15.6 ± 0.6 g | Tumor volume Initial (MX-1/T xenograft; before treatment): 95.7±17.1 mm3
